STAT1 activator = increases IFN-gamma driven STAT1 reporter signal; NIH 3T3 STAT1-luciferase reporter, luminescence; 100% = IFN-gamma alone, no compound; activation (% of control), % at 5.5 µM; actives 2.6% (n = 200,000);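 active = activation above the screen-wide mean activation plus 3 SD, cut at about 130% in these data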;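 also: raw ratio to IFN-gamma control signal so 100% means no change and 0% no light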
FLuc stim CS = firefly luciferase counter-screen for stimulation assays; P08659; ATPlite luciferase biochemical, luminescence, 10 min; 0 = ATP-free wells, 1 = DMSO control; activation factor at 10 µM; 200,000 tested, under 10 active;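 active = luciferase activation factor, scaled between plate controls, of at least 2 with compound at 10 µM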
Target sequence (P08659 whole entry, looked up): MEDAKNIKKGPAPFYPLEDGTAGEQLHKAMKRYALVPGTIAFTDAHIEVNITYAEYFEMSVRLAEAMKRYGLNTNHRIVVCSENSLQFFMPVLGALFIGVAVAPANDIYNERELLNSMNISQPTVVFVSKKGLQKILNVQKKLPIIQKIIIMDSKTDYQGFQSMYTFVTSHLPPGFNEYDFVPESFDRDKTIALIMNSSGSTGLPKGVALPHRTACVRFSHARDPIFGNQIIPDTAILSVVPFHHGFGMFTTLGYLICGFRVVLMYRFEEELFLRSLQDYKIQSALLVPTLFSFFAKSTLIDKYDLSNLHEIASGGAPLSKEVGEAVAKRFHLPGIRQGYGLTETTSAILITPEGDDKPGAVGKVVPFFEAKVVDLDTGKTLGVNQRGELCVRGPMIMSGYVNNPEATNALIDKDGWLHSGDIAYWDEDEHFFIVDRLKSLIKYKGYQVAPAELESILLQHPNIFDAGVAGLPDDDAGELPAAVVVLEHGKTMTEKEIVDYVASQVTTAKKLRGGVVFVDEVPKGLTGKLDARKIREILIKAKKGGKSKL
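Assay system: Luciferase/luciferin reagent mix; Medium: PBS as buffer for the ATP substrate; Dosing: test compounds dosed from 2 mM stocks in 100% DMSO; Times: 10 min, room temperature; Signal: luminescence from luciferase reaction; Read-out: luciferase activation; Controls: No-ATP low control, compound-free enzyme-plus-ATP high control.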
NF-kB expr up = compounds increasing NF-kB expression in human neuronal cells. fold change at 12.5 µM. actives 1.6% (n = 190,000). NF-kB reporter expression; stronger effect = higher value; in the data active = fold change above about 3.3
FLuc inhib CS = counter-screen for luciferase assay inhibitors: firefly luciferase inhibition. P08659. ATPLite firefly luciferase biochemical luminescence, 10 min. inhibition, % at 10 µM. actives 1.5% (n = 200,000). AID 1006;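 active = inhibition above about 50% when tested at 10 µM, limit read from the data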
APP 5UTR inh = APP translation inhibition. AID 1285. SH-SY5Y APP 5'UTR-luciferase reporter, luminescence. inhibition, % at 2 µM. actives 0.82% (n = 190,000);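 active = inhibition above a set limit, derived from the sample mean plus 3 SD, cut at about 45% in these data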
APP 5'UTR act = activates APP 5'UTR luciferase reporter | SH-SY5Y APP 5'UTR luciferase reporter, luminescence; zero percent = DMSO vehicle wells | activation, % at 2 µM | actives 1% (n = 190,000);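 active = activation above a set limit, based on mean plus 3 SD of controls, cut at about 140% in these data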
Active calls of the source: *; · = no result shown. The list is not random: actives were taken first. Their share in the collection is about 4.8%.

SMILES | STAT1 activator | FLuc stim CS | NF-kB expr up | FLuc inhib CS | APP 5UTR inh | APP 5'UTR act
S=c1nc(-c2ccccc2)oc2c1CCCC2 | 132* | 0.7 | 4* | 29 | -76 | 76
Cc1ccccc1-c1nnc(-c2cccs2)o1 | 144* | 0.8 | 2.1 | 24 | -73 | 73
Brc1ccccc1-c1nc(-c2ccccc2)no1 | 147* | 0.3 | 9.5* | 73* | -180 | 180*
COc1ccc([N+](=O)[O-])cc1N(CC(=O)NC(C(C)C)C(C)C)S(C)(=O)=O | 100 | 1.1 | 1.1 | -6 | 4 | -4
CS(=O)(=O)Nc1ccc(C(=O)N2CCN(c3ccccc3)CC2)cc1 | 96 | 1.1 | 0.9 | -7 | 1 | -1
CC(C)C(=O)O/N=C(\N)c1ccccn1 | 96 | 1.1 | 0.83 | -6 | -13 | 13
CC(=O)c1ccc2noc(-c3cccc(C)c3)c2c1 | 122 | 0.9 | 1.1 | 9 | -19 | 19
CS(=O)(=O)N(Cc1ccc(Cl)cc1)c1ccc(C(=O)NCCSc2ccccn2)cc1 | 98 | 1 | 0.92 | -3 | -4 | 4
Cc1c(/C=C/C(=O)c2ccc(Cl)s2)cnn1C | 106 | 0.4 | 2.1 | 62* | -92 | 92
O=C(NN=C1CCCCCCCCCCC1)c1ccncc1 | 107 | 1 | 0.91 | -2 | -6 | 6
COc1ccc(C=C(c2nc3ccccc3s2)c2nc3ccccc3s2)cc1O | 95 | 0.9 | 0.68 | 8 | -54 | 54
CC(NC(=O)CSc1nc2ccc(N)cc2s1)c1ccccc1 (stereo not given) | 94 | 1.1 | 1.1 | -8 | 13 | -13
COc1ccc(C2C(C(C)=O)=C(O)C(=O)N2c2nccs2)c(OC)c1 (stereo not given) | 103 | 1.1 | 1.2 | -10 | -3 | 3
CC(C)CCNC(=O)c1ccc(-c2ccccc2)cc1 | 132* | 0.8 | 2.9 | 18 | -55 | 55
Fc1ccc(NCc2cn3ccccc3n2)cc1 | 135* | 0.8 | 2.2 | 19 | -36 | 36
COc1cccc(NC(=O)N2CCN(S(C)(=O)=O)CC2)c1 | 97 | 1.1 | 1.2 | -7 | -10 | 10
COc1cc2c(cc1OC)C(c1cccs1)N(C(=O)c1cccnc1)CC2 (stereo not given) | 100 | 1.1 | 1.1 | -6 | 45* | -45
COc1cc(/C=N/NC(=O)CC2(C)OCCCO2)ccc1OCc1ccccc1 | 113 | 1 | 1.2 | -4 | -4 | 4
COCCNC(=O)CN(C(=O)Cn1nnc2ccccc21)c1cc(C)cc(C)c1 | 103 | 1 | 1 | -4 | 2 | -2
O=C(CS(=O)(=O)Cc1ccccc1)NCc1ccco1 | 94 | 1.1 | 1 | -6 | 15 | -15
N#Cc1nc(-c2ccc(OCc3ccccc3)cc2)oc1NCc1ccco1 | 94 | 1.1 | 1.1 | -11 | 0 | 1
C=CCNC(=O)CCc1nnc(C2(c3ccc(Cl)cc3)CCC2)o1 | 140* | 1 | 2.9 | -2 | -57 | 57
CC(=O)c1sc(NC(=O)c2ccc(C)c(C)c2)nc1C | 147* | 0.7 | 2.9 | 31 | -172 | 172*
CSc1ccc(/C=C/C(=O)NC(=O)c2ccccc2O)cc1 | 96 | 0.1 | 3.7* | 86* | -89 | 89
O=C(COc1ccc(Cl)cc1Cl)Nc1ccc(Cl)cn1 | 142* | 0.1 | 4.5* | 86* | -181 | 181*
SMILES | STAT1 activator | FLuc stim CS | NF-kB expr up | FLuc inhib CS | APP 5UTR inh | APP 5'UTR act
CCCCSc1ncc(C(=O)OCC)c(N)n1 | 139* | 0.7 | 6.8* | 30 | -164 | 164*
CCOc1ccc(C(=O)CSc2nnc3ccccn23)cc1 | 141* | 0.9 | 4.1* | 9 | -131 | 131
CSc1ccccc1NC(=O)c1c(Br)cnn1C | 98 | 1.1 | 1.1 | -6 | 51* | -51
O=C(Nc1cccc(-c2nc3ccccc3s2)c1)c1ccc2c(c1)OCO2 | 94 | 1 | 1.2 | 0 | 7 | -7
Cc1ccc2nc(-c3sc4nc(C)ccc4c3N)[nH]c2c1 | 118 | 0.4 | 5.9* | 62* | -114 | 114
Cn1c(CSCc2ccccc2)n[nH]c1=S | 95 | 1 | 1.1 | -4 | -22 | 23
COc1cccc(NC(=S)N(CCN(C)C)Cc2cccs2)c1 | 105 | 1.1 | 5.8* | -8 | -5 | 5
Clc1ccc(/C=N/Nc2nnc(-c3ncc[nH]3)c3ccccc23)cc1 | 114 | 0.3 | 0.66 | 75* | -40 | 41
Cc1ccc(NC(=O)C(=O)N2CCCC2)cc1Cl | 148* | 0.9 | 3 | 10 | -89 | 89
O=C1CCCC(O)=C1N=Nc1cccc(C(=O)O)c1 | 90 | 1 | 1.3 | 1 | -45 | 45
COc1cccc(NC(=O)C(=O)NCc2ccncc2)c1 | 129* | 0.9 | 1.2 | 9 | -26 | 26
COc1ccc(OCC(=O)Nc2cccc(-c3nc4ccccc4o3)c2)cc1 | 148* | 0.9 | 1.8 | 15 | -113 | 113
COCC(C)N=C1NN=C(c2cc(C)n(Cc3ccccc3Cl)c2C)CS1 (stereo not given) | 72 | 0.5 | 1.2 | 54* | -101 | 101
Cc1ccc(C(=O)NCCCc2ccccc2)c(C)c1 | 136* | 0.9 | 1.1 | 12 | -160 | 160*
O=c1nc(Nc2ccc(OCc3ccccc3)cc2)sc2ncccc12 | 124 | 1.1 | 1.7 | -6 | 14 | -14
CCN(CC)C(=O)C(=O)N/N=C/c1ccc(C(=O)O)cc1 | 100 | 1 | 0.89 | 2 | -9 | 9
COc1cc(/C=N/NC(=O)Nc2ccccc2)ccc1OC(C)=O | 142* | 0.9 | 2 | 14 | -40 | 39
CCCCOCCCNC(=O)/C=C/c1ccccc1Cl | 98 | · | · | · | -4 | 4
O=C(CSc1nc2ncccc2[nH]1)NCCc1ccccc1 | 104 | 1.1 | 1.1 | -7 | 2 | -2
Cc1ccc(/C(N)=N/OC(=O)CCC2CCCCC2)cc1 | 100 | 1 | 2.3 | 2 | -3 | 3
CCOc1ccc(N(C)S(=O)(=O)c2ccc(C)c(C(=O)OCC(=O)c3c[nH]c4ccccc34)c2)cc1 | 84 | 1 | 0.7 | -3 | -25 | 25
CC(=O)Cn1ncc(Br)c(Br)c1=O | 96 | 1 | 0.23 | -4 | 97* | -97
COC(=O)c1ccc(Sc2nnnn2-c2ccccc2)c([N+](=O)[O-])c1 | 93 | 1 | 4* | -1 | -2 | 2
Cc1[nH]n(-c2ccccc2)c(=O)c1N=Nc1ccccc1O | 102 | 1 | 1.3 | 3 | 58* | -57
COc1cccc(C(CC(=O)Nc2cccc3ccccc23)NC(=O)c2ccccc2)c1 (stereo not given) | 102 | 1 | 1.1 | -4 | -15 | 15
COc1ccc(NC(=O)Nc2ccc(N(C)C)cc2)cc1 | 137* | 0.8 | 1.6 | 22 | -94 | 94
